Structures are written as SMILES. Activity calls are given as the source filed them. No cut-off for these calls is given here.

Assay [1] has as its target T1, Protein disulfide-isomerase (Homo sapiens, UniProt P07237). Put plainly: Inhibition of recombinant human N-terminal His-tagged PDI expressed in Escherichia coli BL21 (DE3) pLysS assessed as reduction in enzyme-mediated bovine insulin aggregation.
Target sequence in this assay (P07237 whole entry): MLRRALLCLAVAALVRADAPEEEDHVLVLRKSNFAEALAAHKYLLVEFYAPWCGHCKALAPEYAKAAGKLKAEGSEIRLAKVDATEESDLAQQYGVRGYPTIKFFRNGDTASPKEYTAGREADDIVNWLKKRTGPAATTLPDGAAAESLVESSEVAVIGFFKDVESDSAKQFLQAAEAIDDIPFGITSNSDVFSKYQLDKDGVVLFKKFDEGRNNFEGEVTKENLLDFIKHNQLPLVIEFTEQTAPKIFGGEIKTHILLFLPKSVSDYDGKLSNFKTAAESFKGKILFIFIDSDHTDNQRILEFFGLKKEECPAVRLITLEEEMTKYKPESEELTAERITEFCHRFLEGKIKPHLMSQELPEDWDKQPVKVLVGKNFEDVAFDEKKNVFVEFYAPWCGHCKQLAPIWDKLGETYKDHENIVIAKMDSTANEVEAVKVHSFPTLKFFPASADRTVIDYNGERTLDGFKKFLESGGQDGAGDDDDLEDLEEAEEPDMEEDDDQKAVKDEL
In assay [2] the test system is U-87 MG. Put plainly: Cytotoxicity against human U87MG cells assessed as inhibition of cell growth measured after 72 hrs by MTT assay. It counts as functional, cell-based, U-87MG ATCC. The conditions noted are these: Homo sapiens, U-87 MG, 72 h; read-out: IC50. In short, it runs like this: (§1)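 A172 and NU04 cells were seeded at 4000 cells/well and U87MG at 5000 cells/well, incubated overnight at 37 °C, 5% CO2, then exposed to compound or vehicle for 72 h. MTT (3 mg/mL) was added for 4 h, formazan was dissolved in DMSO, and absorbance was read at 570 nm. IC50 came from nonlinear regression; mean ± SD of at least three experiments.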
(Formazan colour is commonly taken as a measure of viable cells.)

Assay [3] has as its system A 172. Put plainly: Cytotoxicity against human A172 cells assessed as inhibition of cell growth measured after 72 hrs by MTT assay. Format: functional, cell-based. The settings on record: Homo sapiens, A 172, 72 h; read-out: IC50. In short, it runs like this: as §1
Assay [4] in a line: Cytotoxicity against human NU04 cells assessed as inhibition of cell growth measured after 72 hrs by MTT assay. Format: functional, cell-based. The conditions noted are these: Homo sapiens, 72 h; read-out: IC50. In short, it runs like this:
as §1

For assay [5], the system named is HFF-1. Put plainly: Cytotoxicity against HFF1 cells assessed as inhibition of cell growth measured after 72 hrs by MTT assay. Format: cell-based. The conditions noted are these: Homo sapiens, HFF-1, 72 h. The method, boiled down: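 Cells grown as monolayers at 37 °C, 5% CO2, seeded and left overnight, then exposed to drug or vehicle for 72 h. MTT (20 μL of 3 mg/mL) added for 4 h, supernatant removed, formazan dissolved in DMSO, absorbance read at 570 nm. IC50 from nonlinear regression of log concentration–response curves; at least three independent experiments.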

Assay [6] can be described thus: Therapeutic ratio of IC50 for HFF1 cells to IC50 for human NU04 cells. The method, boiled down:
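Ratio of two growth-inhibition IC50s, HFF-1 normal human fibroblasts over NU04 glioma cells. Cells were grown as monolayers at 37 °C in 5% CO2, with NU04 seeded at 4000 cells/well. After overnight attachment, cells were exposed to compound or vehicle for 72 h. MTT (3 mg/mL) was added for 4 h, and formazan dissolved in DMSO was read at 570 nm. IC50s came from nonlinear regression of log concentration-response curves, with at least three independent experiments.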

For assay [7], the target named is T1, Protein disulfide-isomerase. Put plainly: Binding affinity to recombinant human N-terminal His-tagged PDI expressed in Escherichia coli BL21 (DE3) pLysS assessed as change in melting temperature at 100 uM by ROX dye based thermal shift assay. The method, boiled down: (§2)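 Purified wild-type, C53S/C397S or H256A PDI at 0.5 mg/mL in 50 mM Tris, pH 7.0, with or without 100 μM compound, was mixed with ROX dye in a 20 µL well. DMSO (5% in buffer) was the control. Samples were heated 25–99 °C at 1 °C/min, and the Boltzmann melting temperature shift versus DMSO was reported. Mean ± SD of three experiments.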
Target sequence in this assay (P07237 18-508 limits assumed): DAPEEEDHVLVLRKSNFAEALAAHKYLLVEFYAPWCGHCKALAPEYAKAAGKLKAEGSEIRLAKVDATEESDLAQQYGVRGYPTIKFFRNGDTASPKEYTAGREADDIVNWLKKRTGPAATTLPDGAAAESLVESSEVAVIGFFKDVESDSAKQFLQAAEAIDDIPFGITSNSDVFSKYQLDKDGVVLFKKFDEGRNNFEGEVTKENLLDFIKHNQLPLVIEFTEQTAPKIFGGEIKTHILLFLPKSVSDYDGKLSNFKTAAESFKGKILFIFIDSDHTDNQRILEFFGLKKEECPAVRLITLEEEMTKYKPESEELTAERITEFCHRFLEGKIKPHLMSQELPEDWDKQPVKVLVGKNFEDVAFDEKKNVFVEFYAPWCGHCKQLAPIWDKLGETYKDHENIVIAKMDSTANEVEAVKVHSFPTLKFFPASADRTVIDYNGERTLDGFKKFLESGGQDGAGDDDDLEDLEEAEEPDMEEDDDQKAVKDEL

Assay [8] concerns Protein disulfide-isomerase (Homo sapiens), P07237 [H256A]. Nature of the assay: Binding affinity to recombinant human N-terminal His-tagged PDI H256A mutant expressed in Escherichia coli BL21 (DE3) pLysS assessed as change in melting temperature at 100 uM by ROX dye based thermal shift assay. In short, it runs like this:
as §2

The test system of assay [9] is Protein disulfide-isomerase (Homo sapiens), P07237 [C53S,C397S]. Nature of the assay: Binding affinity to recombinant human N-terminal His-tagged PDI C53S/C397S double mutant expressed in Escherichia coli BL21 (DE3) pLysS assessed as change in melting temperature at 100 uM by ROX dye based thermal shift assay. In short, it runs like this: as §2
Assay [10] has as its target T1, Protein disulfide-isomerase. Nature of the assay: Binding affinity to recombinant human N-terminal His-tagged PDI expressed in Escherichia coli BL21 (DE3) pLysS by isothermal titration calorimetry. A general note: ITC needs no label: the signal is the heat of the interaction.
Target sequence in this assay (P07237 whole entry): as the sequence (P07237 whole entry) above
The target in assay [11] is Eukaryotic translation initiation factor 2 subunit 1 (Homo sapiens) (UniProt P05198). Put plainly: Induction of EIF2alpha phosphorylation in human U87MG cells at 20 uM measured after 2 hrs by Western blot analysis. Format: cell-based. The method, boiled down: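 eIF2α phosphorylation in U87MG cells after 2 h with 1 µM PACMA31 or 20 µM analogues; tunicamycin 10 µg/mL as comparator. Lysates (Tris/NaCl/Triton/SDS, sonicated) quantified by BCA; 30 µg protein separated on 10% gels, blotted to PVDF, probed for phospho-eIF2α, detected by fluorescence.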

For assay [12] the target is unchanged. Put plainly: Induction of EIF2alpha phosphorylation in human A172 cells at 20 uM measured after 2 hrs by Western blot analysis. Format: cell-based. On the technique in general: A western blot detects proteins with antibodies after separation by electrophoresis.
Assay [13] concerns A 172. Nature of the assay: Induction of endoplasmic reticulum stress in human A172 cells assessed as increase in GRP78 expression at 20 uM measured after 24 hrs by Western blot analysis. Format: functional, cell-based.
The test system of assay [14] is A 172. Put plainly: Antimigratory activity against human A172 cells assessed as reduction in cell migration towards wound area at 10 uM measured after 24 hrs by Giemsa staining based microscopic analysis. Format: functional. The method, boiled down: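 A172 cells plated at 50,000 cells/well, incubated overnight at 37 °C, 5% CO2, then held 24 h in serum-free DMEM. A scratch was made, compounds were added, and cells grew 24 h until DMSO-control wells closed. Cells were Giemsa-stained and imaged at 10X.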

The test system of assay [15] is U-87 MG. Nature of the assay: Effect on PDI expression in human U87MG cells at 20 uM measured after 24 hrs by Western blot analysis. It counts as functional, cell-based. The conditions noted are these: U-87MG ATCC.
In assay [16] the test system is A 172. Nature of the assay: Antimigratory activity against human A172 cells at 30 uM measured after 4 hrs by Giemsa staining based transwell migration assay. It counts as functional, cell-based. The method, boiled down:
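A172 cells (1 x 10^5) were treated with compound and seeded into inserts with 8.0 μm PET membrane in serum-free medium. DMEM with 10% FBS was in the lower well; wells without FBS served as control. After 4 h, migrated cells were Giemsa-stained and imaged at 10X, 5 fields per well.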

The subject of assay [17] is U-87 MG. Nature of the assay: Effect on MMP2 expression in human U87MG cells at 10 uM measured after 24 hrs by Western blot analysis. The conditions noted are these: U-87MG ATCC. Format: functional, cell-based.
In assay [18] the test system is U-87 MG. Nature of the assay: Down regulation of MMP9 expression in human U87MG cells at 10 uM measured after 24 hrs by Western blot analysis. Format: functional, cell-based. The settings on record: U-87MG ATCC.
Assay [19] relates to Protein disulfide-isomerase (Homo sapiens), P07237 [H256A]. Nature of the assay: Inhibition of recombinant human N-terminal His-tagged PDI H256A mutant expressed in Escherichia coli BL21 (DE3) pLysS at 10 uM assessed as reduction in enzyme-mediated bovine insulin aggregation. The method, boiled down: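 Insulin reductase assay against H256A PDI: 0.4 μM enzyme preincubated with compounds at 10 μM for 1 h at 37 °C in 100 mM sodium phosphate, 2 mM EDTA, 8 μM DTT, pH 7.0. Then 500 μM DTT and 130 μM bovine insulin added; aggregation read at 620 nm at room temperature. Activity % from OD change at 0 and 80 min, relative to PDI and DTT-only controls; three experiments.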

Assay [20] deals with T1, Protein disulfide-isomerase. Nature of the assay: Inhibition of recombinant human N-terminal His-tagged PDI expressed in Escherichia coli BL21 (DE3) pLysS assessed as reduction in enzyme-mediated bovine insulin aggregation at 40 uM measured after 1 hr in presence of 5 mM NAC. In short, it runs like this:
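Compounds pretreated with NAC for 30 min at 37 °C, then added to the insulin reductase assay at final 40 μM compound with 0, 1, 2 or 5 mM NAC. The assay uses 0.4 μM PDI preincubated 1 h at 37 °C, then DTT and bovine insulin, read at 620 nm, with % activity at 80 min.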
Target sequence in this assay (P07237 18-508 limits assumed): as the sequence (P07237 18-508 limits assumed) above

Sequence of Protein disulfide-isomerase (Homo sapiens), P07237 [C53S,C397S] (P07237 whole entry C53S/C397S): as the sequence (P07237 whole entry) above, with C53S, C397S counted along it
Sequence of Protein disulfide-isomerase (Homo sapiens), P07237 [H256A] (P07237 whole entry H256A): as the sequence (P07237 whole entry) above, with H256A counted along it
Sequence of Eukaryotic translation initiation factor 2 subunit 1 (Homo sapiens) (P05198 whole entry): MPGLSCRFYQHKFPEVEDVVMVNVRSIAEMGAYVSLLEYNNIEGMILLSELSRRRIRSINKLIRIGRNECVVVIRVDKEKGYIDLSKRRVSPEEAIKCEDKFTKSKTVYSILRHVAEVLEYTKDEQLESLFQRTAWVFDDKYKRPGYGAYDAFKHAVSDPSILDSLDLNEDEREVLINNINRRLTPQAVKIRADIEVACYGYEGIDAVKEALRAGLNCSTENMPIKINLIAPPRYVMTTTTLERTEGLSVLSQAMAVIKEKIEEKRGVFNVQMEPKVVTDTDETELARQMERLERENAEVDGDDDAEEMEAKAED

Turning to `CCCCCN(CCCCC)S(=O)(=O)c1ccc(C(=O)/C=C/c2cccc(O)c2)cc1`, the IC50 in [1] was found to be 810 nM; in [2], 15 µM; in [3], 11.3 µM; in assay [4] it was 7.6 µM; in assay [5], 29.2 µM. Moreover, the “Ratio IC50” value in assay [6] is 3.85. For the same compound, the ΔTm in assay [7] was found to be 3.58 °C. Moreover, the result in [8], in assay [9], in assay [11], in assay [12], in assay [13] and in assay [14] was Active. For the same compound, the result in [16] and in assay [18] was Active. Besides, the Kd entry in [10] is given as “Nd(Insoluble)”. Besides, the outcome in assay [15] and in assay [17] was inactive. Moreover, in assay [19], the inhibition entry is “Active”. Also, in assay [20], the inhibition result was “inactive”.
Regarding `COC(=O)c1cccc(/C=C/C(=O)c2cccc(O)c2)c1`, the IC50 is 120 nM in assay [1]; 16.5 µM in [2]; 19.5 µM in assay [3]; 22.7 µM in assay [4]; 17.4 µM in [5]. Also, the “Ratio IC50” value in [6] is given as 0.77. The ΔTm in [7] was found to be 1.86 °C. Also, the outcome in assay [8], in assay [9], in [11], in assay [12], in assay [13] and in assay [14] was Active. Also, the Kd result in [10] is reported as “Nd(Insoluble)”. For the same compound, the outcome in [15] and in assay [17] was inactive. In addition, the inhibition result in [19] and in [20] was “inactive” throughout.
`O=C(/C=C/c1ccc(-c2cccnc2)cc1)c1cccc(O)c1`: the IC50 was 350 nM in assay [1]; 10.7 µM in assay [2]; 11 µM in [3]; 4.9 µM in [4]; 22.5 µM in assay [5]. Also, the “Ratio IC50” value in assay [6] is given as 4.57. Moreover, the ΔTm in assay [7] turned out to be 2.83 °C. Further, the outcome in [8], in assay [9], in assay [11], in [12], in assay [13] and in assay [14] was Active. The outcome in [18] was Active. The result in assay [15] and in assay [17] was inactive. The inhibition result in assay [19] is “inactive”. In addition, the inhibition entry in assay [20] is “Active”.
Consider `CCCCCN(CCCCC)S(=O)(=O)c1ccc(C(=O)/C=C/c2cccc(C#N)c2)cc1`, for which the IC50 turned out to be 160 nM in assay [1]; 5.6 µM in assay [2]; 9 µM in assay [3]; 5 µM in [4]; 3.4 µM in assay [5]. The “Ratio IC50” value in [6] is given as 0.67. Further, the ΔTm in assay [7] amounted to 0.52 °C. Also, the outcome in assay [11], in assay [12], in assay [13], in assay [14], in assay [16] and in [18] was Active. Moreover, the result in assay [15] and in [17] was inactive. Moreover, the inhibition entry in [19] was “inactive”.
As to `N#Cc1cccc(/C=C/C(=O)c2ccc(O)cc2)c1`, the 50% inhibitory concentration (IC50) in assay [2] is 10.3 to 10.7 µM; in [3] it was 16.8 µM; in assay [4], 15.7 µM; in assay [5], 91.2 µM. Further, the “Ratio IC50” value in assay [6] was determined as 5.8. For the same compound, the ΔTm in assay [7] worked out at 2.85 °C. Also, the result in assay [8], in assay [15] and in assay [17] was inactive. The outcome in assay [9], in assay [11], in [12], in [13], in [14] and in assay [16] was Active. Moreover, the Kd in assay [10] (read-out: Kd) stood at 9.1 µM. Also, the inhibition entry in [19] was “inactive”. Besides, the inhibition entry in assay [20] was “Active”.

By IC50 is commonly meant the concentration needed to halve the response being measured. What is called ΔTm is the shift of the melting midpoint relative to a reference. Broadly, the Kd is the free concentration of one partner at which half of the binding sites on the other are occupied at equilibrium, for simple one-to-one binding.

(Values after ChEMBL document CHEMBL4390639, “Design, Synthesis, and Biological Evaluation of Novel Allosteric Protein Disulfide Isomerase Inhibitors” (J Med Chem, 2019).)
